Screening data from PubChem BioAssay.
Shown are actives, neighbours in structure and some others; about 2.9% of the full set was active somewhere.
ATG4B inh – ATG4B protease inhibitors, primary screen, biochemical, fluorescence, uHTS. ATG4B cleavage of LC3-PLA2, NBD-HPC fluorescence, 1 h. inhibition, % at 8.33 µM. 340,000 tested, 0.51% active; in the data active means inhibition above about 40%
TCR-CD3 inh – inhibitors of human TCR-CD3 interaction, primary screen, biochemical, fluorescence, TAMRA-labeled TCR probe. 360,000 tested, 0.37% active. T-cell receptor (TCR). inhibition, % at 9.4 µM; in the data active means inhibition above about 19%;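 further: recombinant mutant TCR 2C K166C tagged with TAMRA read by polarization; 0% = receptor in buffer alone and 100% = receptor with positive control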
SIAE primary – human SIAE inhibitors, primary screen, biochemical, fluorescence polarization, FP-Rh probe, 1536-well HTS | Sialate O-acetylesterase (Homo sapiens), Q9HAT2 | SIAE FP-Rh probe binding | inhibition, % at 9.66 µM | 370,000 tested, 0.69% active | AID 1053197, 2014;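 active means inhibition above a cutoff: mean of compounds within the control limits plus 3 SD of those, cut at about 17% in these data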;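 further: 0% = plate median of compound wells and 100% = probe without SIAE protein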
PRMT1 FP inh – PRMT1 methyltransferase inhibitors, primary screen, biochemical, fluorescence polarization; recombinant PRMT1, activity-based probe fluorescence polarization; AID 652257, 2013; inhibition, % at 2.79 µM; 370,000 tested, 1.3% active;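 active means inhibition above about 21% made by adding two undisclosed values, limit read from the data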
Target sequence (Q99873 whole entry, looked up): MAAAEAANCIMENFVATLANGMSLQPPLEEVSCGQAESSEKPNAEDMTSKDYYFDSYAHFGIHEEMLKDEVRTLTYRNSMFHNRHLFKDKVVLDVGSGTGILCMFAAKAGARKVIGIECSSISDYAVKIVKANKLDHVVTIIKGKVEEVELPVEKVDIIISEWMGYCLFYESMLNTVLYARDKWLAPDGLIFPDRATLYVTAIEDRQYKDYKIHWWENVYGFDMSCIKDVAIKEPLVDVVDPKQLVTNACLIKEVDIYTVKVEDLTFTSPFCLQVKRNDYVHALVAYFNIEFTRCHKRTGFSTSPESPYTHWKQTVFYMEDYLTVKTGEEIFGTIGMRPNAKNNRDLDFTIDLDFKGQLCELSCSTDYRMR
HTRA1 inhibitor – HTRA1 serine protease inhibitors, primary screen, biochemical, fluorescence polarization, HTS | AID 504803, 2011 | Q92743 | recombinant HTRA1, FP-rhodamine activity-based probe | 340,000 tested, 0.5% active | inhibition, % at 5.96 µM; in the data active means inhibition above about 36%;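 further: 0% = enzyme with DMSO and 100% = wells lacking enzyme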
ABHD4 inh – ABHD4 inhibitors, primary screen, biochemical, fluorescence polarization, mouse; purified mABHD4, FP-Rh probe fluorescence polarization; inhibition, % at 8.92 µM; 370,000 tested, 0.54% active; AID 720543, 2013;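 active means inhibition exceeding the mean over every tested compound plus 3 SD, cut at about 30% in these data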;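 further: 0% = plate median of compound wells and 100% = S159A mutant with DMSO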
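Assay system: Wild-type mouse ABHD4 protein | Medium: HEPES pH 7.0 buffer, 150 mM NaCl, 0.01% Pluronic F-127 | Incubation: Enzyme–compound pre-incubation 45 min, then probe 60 min, both 25 °C | Technique: Fluorescence polarization with parallel and perpendicular emission, 525/598 nm | Evaluation: % inhibition of FP-Rh probe binding versus controls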
PRMT1 confirm – PRMT1 methyltransferase inhibitors, confirmation, biochemical, fluorescence polarization, triplicate | shares compounds with PRMT1 FP inh | recombinant His-PRMT1, activity-based probe fluorescence polarization | inhibition, % at 2.79 µM | 3,300 tested, 42% active;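 active means mean inhibition across replicates above the hit cutoff derived for the earlier primary screen, cut at about 22% in these data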
ABHD4 confirm – ABHD4 inhibitors, retest, confirmation, biochemical, fluorescence polarization, mouse | shares compounds with ABHD4 inh | purified mABHD4, FP-Rh probe fluorescence polarization | inhibition, % at 8.92 µM | 1,800 tested, 55% active | AID 720658, 2013;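 active means mean inhibition across replicates above the hit cutoff set in the primary screen, cut at about 30% in these data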;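 further: 0% = wild-type ABHD4 with DMSO and 100% = catalytically dead S159A mutant with DMSO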
The depositor's hits bear a star; nt = no result shown; ! = not active in a repeat.

SMILES	ATG4B inh	TCR-CD3 inh	SIAE primary	PRMT1 FP inh	HTRA1 inhibitor	ABHD4 inh	PRMT1 confirm	others
O=[N+]([O-])c1ccc(N2CCOCC2)c2c1no[n+]2[O-]	nt	5	-9	27*	-3	-22	2
S=P(NCCSCc1ccccc1)(N1CC1)N1CC1	-15	6	-2	29*	0	3	-3
CN1CCC(c2c[nH]c3ccc(O)cc23)CC1	0	-5	12	1	4	9	nt
CCOC(=O)N(c1ccccc1)P1(=S)OCCO1	5	-8	-1	14	-1	11	nt
S=P(NCCNP(=S)(N1CC1)N1CC1)(N1CC1)N1CC1	3	-1	2	58*	7	-6	-4
CCCCn1c(O)c(/C(C)=N/NC(=O)Nc2ccccc2)c(=O)[nH]c1=O	-15	-6	4	4	-3	-5	nt
c1ccc(Cc2cnc(N3CCNCC3)nc2)cc1	nt	1	-10	45*	nt	2	13
CCc1ccc(/C=C(/C#N)C(N)=S)cc1	-1	-2	1	30*	-2	6	5
CCOc1cccc(=NC2CCCCC2)c2c(C)n(C)c(C)c12	12	4	7	47*	nt	14	4
N#C/C(=C\c1ccc(O)cc1)C(=O)O	4	-6	4	3	4	-2	nt
O=C1NC(=O)C2(Cc3cc([N+](=O)[O-])ccc3N3CCN(C(=O)c4ccccc4)CC32)C(=O)N1 (configuration not stated)	-4	-3	0	7	1	7	nt
CCCCN1C(=O)/C(=C/C=C/c2ccco2)C(=O)NC1=S	44*	-91	-75	39*	-41	-113	44*
CC(C)(C)Cc1nnc(NC(=O)COc2ccc(Cl)cc2Cl)o1	nt	nt	-1	-1	nt	-2	nt
Nc1ccc2nonc2c1[N+](=O)[O-]	-14	10	0	92*	15	19	78*
CN1C(=O)NC(=O)/C(=C/c2ccc([N+](=O)[O-])s2)C1=O	2	-13	-7	31*	14	-7	58*
O=C(NCCN1CCC2(CC1)C(=O)NCN2c1ccccc1)c1ccc(F)c(F)c1	nt	-5	-1	4	nt	6	nt
N[C@@H]1C[C@H]1c1ccccc1	6	2	3	-1	3	1	nt
O=C1C2CC=CCC2C(=O)N1SC(Cl)(Cl)Cl (configuration not stated)	nt	-5	-1	75*	nt	3	87*
Cc1ccc(O)c(CN2CCC3CCC(C3)C2)c1 (configuration not stated)	-12	0	3	1	-1	-2	nt
C=CCNC(=O)c1c(N)n(Cc2ccco2)c2nc3ccccc3nc12	-16	10	-5	25*	-17	6	9
N#CCC[C@@H]1CC[C@]2(CCCN(Cc3ccncc3)C2)O1	nt	nt	3	2	nt	1	nt
Cn1cccc1/C=C1/C(=O)NC(=S)N(Cc2ccc(F)cc2)C1=O	33	-4	12	27*	45*	49*	65*	ABHD4 confirm=57*
N#CCCCCC#N	6	4	-4	-2	4	-2	nt
NP(=O)(OCCCc1ccccc1)c1ccccc1 (configuration not stated)	-6	-3	-3	0	-1	10	nt
Cc1cccc(N2CCc3c2nc2ccccc2c3N)c1	-6	-9	10	33*!	-16	8	8
S=P(c1ccccc1)(c1ccccc1)c1c[n+](Cc2ccccc2)c2ccccn12	nt	nt	-2	-3	nt	4	nt
